Compound activity: PubChem, several laboratories
Xi reactivation: reactivates the inactive X chromosome in mouse fibroblasts; hit rate 0.055% among 360,000; activation, % at 7.58 µM; AID 743238; XiGFP mouse fibroblasts, % GFP-positive cells imaging, 3 d; cells co-treated with 5-aza-dC sensitizer; scaled so ellipticine positive control = 100%;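 active = mean normalized replicate activation at least 10% and every replicate at or above 10%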;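 note: 0% = median of on-plate neutral control wells and 100% = ellipticine 6 µM median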
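assay system = SV40-immortalized XiGFP fibroblast cells, line 68-5-11 | buffer or medium = DMEM plus 5-aza-dC sensitizer | doses = single-point pinned compound dosing | times = 3-day compound exposure, then 15 min fixation at room temperature | benchmarks = positive control ellipticine, 6 µM final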
ABCB6 inh MLPCN: blocks the human ABCB6 transporter; hit rate 0.19% among 360,000; AID 602162; Q9NP58; K562-ABCB6 porphyrin accumulation, flow cytometry, 1 h; hits give low values; fluorescence ratio to DMSO, % at 10 µM;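 active = fluorescence ratio to DMSO below 75%, the collection mean minus 3 SD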;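 note: signal is porphyrin accumulated inside mitochondria; 100% equals median channel fluorescence of DMSO control wells; lower ratio means ABCB6 inhibition with less porphyrin fluorescence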
Target sequence (Q9NP58 whole entry, looked up): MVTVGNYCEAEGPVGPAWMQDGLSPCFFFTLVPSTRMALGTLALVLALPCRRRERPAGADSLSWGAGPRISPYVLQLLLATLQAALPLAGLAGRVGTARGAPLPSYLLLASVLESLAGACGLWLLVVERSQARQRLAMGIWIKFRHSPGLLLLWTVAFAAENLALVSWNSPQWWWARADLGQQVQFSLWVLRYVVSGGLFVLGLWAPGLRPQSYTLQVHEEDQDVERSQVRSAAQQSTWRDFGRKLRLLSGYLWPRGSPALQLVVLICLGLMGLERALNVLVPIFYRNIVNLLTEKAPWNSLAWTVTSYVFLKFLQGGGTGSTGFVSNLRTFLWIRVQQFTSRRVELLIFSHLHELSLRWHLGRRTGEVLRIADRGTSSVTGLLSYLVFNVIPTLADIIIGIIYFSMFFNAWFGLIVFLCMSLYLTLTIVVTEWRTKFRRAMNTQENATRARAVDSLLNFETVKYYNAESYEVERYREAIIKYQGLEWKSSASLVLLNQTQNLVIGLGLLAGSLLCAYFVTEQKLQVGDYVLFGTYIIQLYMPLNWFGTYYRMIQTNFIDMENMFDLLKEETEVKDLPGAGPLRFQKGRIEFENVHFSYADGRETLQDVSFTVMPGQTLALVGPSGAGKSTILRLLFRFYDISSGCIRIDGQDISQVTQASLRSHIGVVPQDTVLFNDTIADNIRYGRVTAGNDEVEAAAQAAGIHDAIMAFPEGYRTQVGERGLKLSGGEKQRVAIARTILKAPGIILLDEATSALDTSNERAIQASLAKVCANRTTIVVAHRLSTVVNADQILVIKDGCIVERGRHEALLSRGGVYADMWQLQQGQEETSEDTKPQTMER
Myeloid diff 2: myeloid differentiation induction. ER-HoxA9 myeloid progenitors, lysozyme-GFP differentiation, flow cytometry. calls only at 10 µM. hit rate 1% among 360,000;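 active = normalized GFP-positive differentiation at or above the plate's own cutoff, the solvent-only control mean plus 3 SD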;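 note: cells exposed to compound for four days before flow analysis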
Active calls of the source: *; i = inactive; ? = inconclusive; . = no result shown; + = active, no number. Only a selection was taken, and hits are over-represented in it overall.

SMILES | Xi reactivation | ABCB6 inh MLPCN | Myeloid diff 2
O=C(NCC1CCCO1)c1ccccc1S(=O)(=O)c1ccc([N+](=O)[O-])cc1 (stereo not given) | 0 | 145 | +
COc1ccc(NC(=O)N(C)C[C@@H]2Oc3c(NC(=O)C4CC4)cccc3C(=O)N([C@@H](C)CO)C[C@H]2C)cc1 | -1 | . | .
CN1C(=O)N(c2ccccc2)C(Nc2nncs2)C1(C)C (stereo not given) | . | 99 | +
Cc1[nH]c2ccccc2c1/C=N/Nc1ccccc1[N+](=O)[O-] | 0 | 95 | i
CN(C)CCNC(=O)c1ccc(Cl)s1 | . | 100 | +
Cc1cc(C)n2nc(-c3sccc3-n3cccc3)cc2n1 | . | 100 | i
c1ccc(CCNc2nc(-c3ccccn3)nc3ccccc23)cc1 | 26* | 94 | ?
COc1cccc(NC(=O)N2C[C@@H](O)COC[C@H]3O[C@H](CC(=O)NC4Cc5ccccc5C4)CC[C@@H]32)c1 | 0 | . | .
c1cc2c(cc1C1CCCCC1)c1c3n2CCN=C3CCC1 | . | 108 | i
Cc1cc(/C=N/n2cnnc2)c(C)n1-c1ccc(OCc2ccc(F)cc2)cc1 | . | 95 | +
CCCCc1c(-c2ccc(OC)c(OC)c2)ncn1CCc1ccccc1OC | 0 | 126 | i
COc1cc(C=C2C(=O)c3ccccc3C2=O)ccc1O | 1 | 102 | i
COc1cccc(-c2csc(NNC(=O)c3cccs3)n2)c1 | 0 | 101 | i
Cc1noc(C)c1NC(=O)N(C)C[C@H]1Oc2ccc(NS(=O)(=O)c3ccc(F)cc3)cc2CC(=O)N([C@H](C)CO)C[C@H]1C | 0 | . | .
CN1C(=O)c2cc(NC(=O)Nc3ccccc3)ccc2OC[C@@H]2O[C@@H](CC(=O)O)CC[C@H]21 | 0 | . | .
Cc1ccc(C(=O)/C=C/c2ccc(Br)cc2)o1 | . | 100 | +
O=C(C[C@H]1C=C[C@@H](NC(=O)Nc2ccccc2F)[C@@H](CO)O1)NCc1ccccc1 | 0 | . | .
O=C(CCc1nnc(Cc2c[nH]c3ccccc23)o1)NC1CCCC1 | 0 | 103 | i
O=C(O)CSc1ncnc2nc[nH]c12 | . | 99 | i
C/C(=N\Nc1nc(-c2ccccc2O)nc2ccccc12)c1ccccc1 | 0 | 96 | i
Cc1sc2ncnc(NCC3COc4ccccc4O3)c2c1C (stereo not given) | 1 | 78 | +
C[C@@H]1CN([C@@H](C)CO)C(=O)c2cc(NC(=O)CCC(F)(F)F)ccc2O[C@@H]1CN(C)C | 0 | . | .
CN(c1cc2c(c3c1ccn3C)C1CCC2O1)C1CCCCC1 (stereo not given) | 0 | 97 | i
COc1ccccc1NC(=O)C(=O)N/N=C/c1ccc([N+](=O)[O-])s1 | 0 | 111 | +
Cc1ccc(/C=C2\SC(=S)N(CCCC(=O)N3CCOCC3)C2=O)cc1 | 0 | 93 | +
SMILES | Xi reactivation | ABCB6 inh MLPCN | Myeloid diff 2
C#CCOCCOCCOCCNc1nc(N2CCN(C(=O)[C@H]([C@@H](C)CC)n3cc([C@@H](N)CO)nn3)CC2)nc(N2CCN(C(=O)[C@H]([C@@H](C)CC)n3cc([C@@H](N)Cc4ccc(O)cc4)nn3)CC2)n1 | . | 98 | i
Brc1ccc2ncnc(Nc3cccc4ccccc34)c2c1 | . | 91 | i
C=CCNC(=O)c1ccc(N(Cc2ccccc2)S(C)(=O)=O)cc1 | 0 | 92 | i
C=CCNC(=O)c1ccccc1NC(=O)c1ccccc1N(C)S(C)(=O)=O | 0 | 99 | i
Cc1cc(/C=N/n2cnnc2)c(C)n1-c1ccc(Cl)cc1 | 0 | 95 | i
COc1ccc(C(=O)C[n+]2ccc3c(c2)nc(-c2cc(OC)c(OC)cc2OC)n3C)cc1 | . | 99 | i
COc1ccc(-c2[nH]ncc2Oc2ccccc2OC)c(O)c1 | . | 103 | +
CC(C)Cc1nnc(NC(=O)CCC(=O)N2CCN(c3ccccc3)CC2)s1 | 0 | 97 | i
Cn1cnc(S(=O)(=O)N2CCCCN3[C@@H](CO)[C@@H](c4ccc(-c5ccccc5F)cc4)[C@@H]3C2)c1 | 0 | . | .
Cc1ccc(N(C)C(=O)C2CCN(S(=O)(=O)c3ccc4c(c3)oc(=O)n4C)CC2)cc1 | ? | 104 | i
CC1CC(C)CN(CC(=O)c2c[nH]c3ccccc23)C1 (stereo not given) | 0 | 168 | +
Cc1cc(Oc2ccc(N)cn2)cc(C)c1Cl | 0 | 94 | i
Cc1noc(C)c1S(=O)(=O)N(C)C[C@@H]1Oc2ccc(NC(=O)Nc3cccc4ccccc34)cc2CC(=O)N([C@H](C)CO)C[C@@H]1C | 0 | . | .
CCOC(=O)/C(=C\c1ccc(C)cc1)NC(=O)c1ccccc1 | 0 | 70* | i
Cc1noc(C)c1S(=O)(=O)Nc1cccc2c1O[C@H](CN(C)C(=O)Nc1ccccc1)[C@H](C)CN([C@H](C)CO)C2=O | -1 | . | .
COc1ccc(N2CCN(C3CCCN(Cc4ccc(F)cc4Cl)C3)CC2)cc1 (stereo not given) | 0 | 90 | +
COc1ccc(-n2c(C)cc(C(=O)COc3ccc(C)nc3[N+](=O)[O-])c2C)cc1 | 0 | 99 | i
Cc1cccc(COCCN2CCN(S(=O)(=O)c3ccccc3)CCC2=O)c1 | 1 | 101 | +
O=C(Nc1ccc(Cl)cc1)Nc1ccc2c(c1)N1CCN=C1S2 | . | 90 | +
COc1ccc(CCNS(=O)(=O)c2cn(C)cn2)cc1OC | 0 | 92 | +
CCNC(=O)Nc1ccc2c(c1)C(=O)N(C)[C@@H]1CC[C@H](CC(=O)NCc3cccc(F)c3)O[C@@H]1CO2 | 0 | . | .
O=C1NN(c2ccccc2)C(=O)/C1=C\c1cccn1-c1ccc(Cl)c([N+](=O)[O-])c1 | . | 106 | +
CCOC(=O)N1CCN(C(=O)COc2ccc(S(=O)(=O)NCc3ccccc3)cc2)CC1 | . | 100 | +
CC(C)NC(=O)Nc1ccc2c(c1)C(=O)N([C@H](C)CO)C[C@H](C)[C@H](CN(C)C(=O)Nc1cccc3ccccc13)OCCCC[C@H](C)O2 | 0 | . | .
Cc1ccc(Cl)cc1N1CCN(C(=O)c2cn(C)c(=O)c3c2c2ccccc2n3C)CC1 | . | 102 | +
SMILES | Xi reactivation | ABCB6 inh MLPCN | Myeloid diff 2
O=C(NCCc1ccc(Cl)cc1)C1CCCN1C(=O)Nc1ccc(F)cc1 (stereo not given) | 0 | 89 | i
O=C(/C=C/c1cn(CC(O)CN2CCCCC2)c2ccccc12)c1ccccc1 (stereo not given) | 1 | 97 | i
C[C@@H]1CN([C@H](C)CO)C(=O)c2cccc(NS(=O)(=O)c3cn(C)cn3)c2O[C@@H]1CN(C)S(=O)(=O)c1ccc(F)cc1 | 1 | . | .
C[C@@H]1CN([C@H](C)CO)C(=O)CCCn2nncc2CO[C@@H]1CN(C)S(=O)(=O)c1ccc2ccccc2c1 | 0 | 93 | i
COc1ccc(NC(=O)Nc2ccc3c(c2)C(=O)N([C@H](C)CO)C[C@H](C)[C@H](CN(C)Cc2ccncc2)O3)cc1 | 1 | . | .
C(=N\Nc1nc(-c2ccccc2)cs1)/c1ccncc1 | 0 | 92 | i
CC[N+](C)(CC)CCOC(=O)C(O)(c1ccccc1)C1CCCCC1 (stereo not given) | 0 | 97 | ?
O=C(C(=O)N1CCN(S(=O)(=O)c2cccc(C(F)(F)F)c2)CC1)c1cccc(C(F)(F)F)c1 | 0 | . | .
